Structures are written as SMILES. Calls of active or inactive are those of the source. The rule behind the calls is not given here.

Consider 9 compounds from ChEMBL document CHEMBL1143741, “Sirtuin 2 inhibitors rescue alpha-synuclein-mediated toxicity in models of Parkinson's disease” (Science, 2007).

The first assay addresses T1, NAD-dependent protein deacetylase sirtuin-2 (Homo sapiens, UniProt Q8IXJ6).
T1 sequence (Q8IXJ6 whole entry): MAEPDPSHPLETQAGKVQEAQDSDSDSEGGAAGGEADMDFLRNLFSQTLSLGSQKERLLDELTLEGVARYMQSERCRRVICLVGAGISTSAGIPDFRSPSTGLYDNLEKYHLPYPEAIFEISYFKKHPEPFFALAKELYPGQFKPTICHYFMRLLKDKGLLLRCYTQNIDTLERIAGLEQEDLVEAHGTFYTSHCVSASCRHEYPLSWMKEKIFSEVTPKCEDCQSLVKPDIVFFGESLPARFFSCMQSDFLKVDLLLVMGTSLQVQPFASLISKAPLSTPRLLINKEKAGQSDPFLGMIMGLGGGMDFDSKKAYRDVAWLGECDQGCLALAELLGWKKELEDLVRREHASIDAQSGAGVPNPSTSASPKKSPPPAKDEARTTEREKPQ
As to the kind of experiment: Inhibition of human recombinant SIRT2 using fluorescent peptide substrate by fluorescent assay. In a few lines: (§1)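 Recombinant human SIRT1 or SIRT2 tested in an in vitro fluorometric deacetylation assay. Dose-response inhibition profiles were run, and IC50 was calculated from them.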
A word on the IC50: it is the concentration needed to halve the response being measured. Turning to `N#C/C(=C\c1ccc(-c2cccc(Cl)c2Cl)o1)C(=O)Nc1cccc2cccnc12`, the IC50 is above 50 µM.

For the compound `N#C/C(=C\c1ccc(-c2ccccc2Cl)o1)C(=O)Nc1cccc2ncccc12`, the half-inhibitory concentration (IC50) turned out to be 5.5 µM.

For `N#C/C(=C\c1ccc(-c2cccc(Cl)c2Cl)o1)C(=O)Nc1cccc2ncccc12`, the half-maximal inhibitory concentration (IC50) was above 10 µM.

With `O=C(c1ccc(Cl)cc1)N1CCN(c2ccc([N+](=O)[O-])c3ncccc23)CC1`, the half-inhibitory concentration (IC50) turned out to be 35 µM.

For `N#C/C(=C\c1ccc(-c2cccc(C(F)(F)F)c2)o1)C(=O)Nc1cccc2cccnc12`, the IC50 is above 50 µM.

Take `N#C/C(=C\c1ccc(-c2cccc(C(F)(F)F)c2)o1)C(=O)Nc1cccc2ncccc12`: the IC50 stood at 6 µM.

As to `N#C/C(=C\c1ccc(-c2cc(Cl)ccc2Cl)o1)C(=O)Nc1cccc2cccnc12`, the half-inhibitory concentration (IC50) was above 50 µM.

In the case of `N#C/C(=C\c1ccc(-c2ccccc2Cl)o1)C(=O)Nc1cccc2cccnc12`, the 50% inhibitory concentration (IC50) was above 50 µM.

Another assay has as its target T2, NAD-dependent protein deacetylase sirtuin-3, mitochondrial (Homo sapiens, UniProt Q9NTG7).
T2 sequence (Q9NTG7 whole entry): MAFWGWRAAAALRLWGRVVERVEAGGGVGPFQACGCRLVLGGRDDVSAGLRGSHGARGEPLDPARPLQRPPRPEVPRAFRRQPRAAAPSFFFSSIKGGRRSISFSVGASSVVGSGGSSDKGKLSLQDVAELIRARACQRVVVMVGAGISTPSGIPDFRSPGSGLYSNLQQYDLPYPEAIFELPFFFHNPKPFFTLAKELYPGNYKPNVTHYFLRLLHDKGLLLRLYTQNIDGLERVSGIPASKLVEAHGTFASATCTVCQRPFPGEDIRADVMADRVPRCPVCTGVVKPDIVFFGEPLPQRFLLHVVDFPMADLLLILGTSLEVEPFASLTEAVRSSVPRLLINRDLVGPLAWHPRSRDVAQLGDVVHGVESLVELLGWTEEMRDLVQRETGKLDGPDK
As to the kind of experiment: Inhibition of human recombinant SIRT3 using fluorescent peptide substrate by fluorescent assay.
Regarding `N#C/C(=C\c1ccc(-c2cccc(Cl)c2Cl)o1)C(=O)Nc1cccc2cccnc12`, the IC50 is above 50 µM.

For `N#C/C(=C\c1ccc(-c2ccccc2Cl)o1)C(=O)Nc1cccc2ncccc12`, the IC50 was above 50 µM.

Regarding `N#C/C(=C\c1ccc(-c2cccc(Cl)c2Cl)o1)C(=O)Nc1cccc2ncccc12`, the concentration for half-maximal inhibition (IC50) is above 50 µM.

As for `O=C(c1ccc(Cl)cc1)N1CCN(c2ccc([N+](=O)[O-])c3ncccc23)CC1`, the 50% inhibitory concentration (IC50) is above 50 µM.

As for `N#C/C(=C\c1ccc(-c2cccc(C(F)(F)F)c2)o1)C(=O)Nc1cccc2cccnc12`, the IC50 is above 50 µM.

Turning to `N#C/C(=C\c1ccc(-c2cccc(C(F)(F)F)c2)o1)C(=O)Nc1cccc2ncccc12`, the IC50 is above 50 µM.

On to `N#C/C(=C\c1ccc(-c2cc(Cl)ccc2Cl)o1)C(=O)Nc1cccc2cccnc12`, for which the 50% inhibitory concentration (IC50) was above 5 µM.

Consider `N#C/C(=C\c1ccc(-c2ccccc2Cl)o1)C(=O)Nc1cccc2cccnc12`, for which the concentration for half-maximal inhibition (IC50) is above 50 µM.

A further assay addresses T3, NAD-dependent protein deacetylase sirtuin-1 (Homo sapiens, UniProt Q96EB6).
T3 sequence (Q96EB6 whole entry): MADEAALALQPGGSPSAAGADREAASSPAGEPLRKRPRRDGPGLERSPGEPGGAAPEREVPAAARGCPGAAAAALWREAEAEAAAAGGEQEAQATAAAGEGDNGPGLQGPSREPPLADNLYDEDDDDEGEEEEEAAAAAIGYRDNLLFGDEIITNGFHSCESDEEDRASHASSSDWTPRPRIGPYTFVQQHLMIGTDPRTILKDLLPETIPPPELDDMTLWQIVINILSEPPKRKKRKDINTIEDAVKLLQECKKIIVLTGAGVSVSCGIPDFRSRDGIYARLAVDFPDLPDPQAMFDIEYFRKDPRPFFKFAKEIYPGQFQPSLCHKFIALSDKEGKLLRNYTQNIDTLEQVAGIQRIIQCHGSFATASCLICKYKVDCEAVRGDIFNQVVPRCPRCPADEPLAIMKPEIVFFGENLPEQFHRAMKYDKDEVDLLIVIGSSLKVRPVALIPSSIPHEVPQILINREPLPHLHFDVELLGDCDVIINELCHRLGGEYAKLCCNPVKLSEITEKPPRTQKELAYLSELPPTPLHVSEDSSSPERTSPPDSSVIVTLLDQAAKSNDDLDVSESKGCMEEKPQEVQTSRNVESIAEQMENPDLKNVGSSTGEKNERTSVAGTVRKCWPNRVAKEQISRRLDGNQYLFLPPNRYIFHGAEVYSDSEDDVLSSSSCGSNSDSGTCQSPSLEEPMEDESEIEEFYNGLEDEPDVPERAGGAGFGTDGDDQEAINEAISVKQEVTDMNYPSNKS
As to the kind of experiment: Inhibition of human recombinant SIRT1 using fluorescent peptide substrate by fluorescent assay. In a few lines: as §1
In the case of `N#C/C(=C\c1ccc(-c2cccc(Cl)c2Cl)o1)C(=O)Nc1cccc2cccnc12`, the IC50 is above 50 µM.

Consider `N#C/C(=C\c1ccc(-c2cccc(Cl)c2Cl)o1)C(=O)Nc1cccc2ncccc12`, for which the concentration for half-maximal inhibition (IC50) was above 50 µM.

Take `O=C(c1ccc(Cl)cc1)N1CCN(c2ccc([N+](=O)[O-])c3ncccc23)CC1`: the IC50 was above 50 µM.

On to `N#C/C(=C\c1ccc(-c2cc(Cl)ccc2Cl)o1)C(=O)Nc1cccc2ncccc12`, for which the IC50 was above 50 µM.

`N#C/C(=C\c1ccc(-c2cccc(C(F)(F)F)c2)o1)C(=O)Nc1cccc2cccnc12`: the half-maximal inhibitory concentration (IC50) was above 50 µM.

For `N#C/C(=C\c1ccc(-c2cccc(C(F)(F)F)c2)o1)C(=O)Nc1cccc2ncccc12`, the IC50 is above 50 µM.

The next assay deals with Drosophila. As to the kind of experiment: Protective effect against alphaSyn mediated toxicity in wild-type transgenic Drosophila expressing elav-GAL4; UAS-synWT assessed as rescue of dorsomedial neurons after drug administration for the first 20 days of adult life. The assay is classed as functional, organism-based. In a few lines: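 Transgenic α-Syn flies were fed compound at 250, 500 or 1000 μM, or DMSO, for the first 20 days of adult life. TH-positive dopamine neurons in the dorsomedial cluster were then assessed in 20-day-old flies. Significance was set at P < 0.01.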
For the compound `N#C/C(=C\c1ccc(-c2cc(Cl)ccc2Cl)o1)C(=O)Nc1cccc2ncccc12`, the Activity result was “Dose-dependent effect”.

A further assay concerns Midbrain. As to the kind of experiment: Protection of dopaminergic cell death in rat embryo midbrain transduced with lentivirus encoding alphaSyn-A53T mutant assessed as tyrosine hydroxylase positive cells. The assay is classed as functional, tissue-based. In a few lines:
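Primary midbrain cultures transduced with α-SynA53T lentivirus (multiplicity of infection = 5) in the presence of vehicle (DMSO) or increasing compound concentrations. Untransduced DMSO-treated (0.2%, v/v) cells served as control. Stained for MAP2 and TH; viability = percentage of MAP2-positive cells also TH-positive. Means ± SEM, N > 3; one-way ANOVA with Dunnett's post hoc test versus α-SynA53T alone.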
In the case of `O=C(c1ccc(Cl)cc1)N1CCN(c2ccc([N+](=O)[O-])c3ncccc23)CC1`, the outcome was Active.

As to `N#C/C(=C\c1ccc(-c2cc(Cl)ccc2Cl)o1)C(=O)Nc1cccc2ncccc12`, the outcome was Active.
